Measured values from ChEMBL document CHEMBL1128519, “Semisynthetic chemical modification of the antifungal lipopeptide echinocandin B (ECB): structure-activity studies of the lipophilic and geometric parameters of polyarylated acyl analogs of ECB” (J Med Chem, 1995).
Values after ≈ are worked out from the molar mass of the structure shown. Numbered stars: 1 amine (or outer) side, 2 acyl side, 3 side chain; on linkers, the order of the positions; unused ones are H or OH. Bridge positions count the residues as written; N and C are the ends. Square brackets hold non-standard residues; d marks the D form. Peptide text beside a SMILES is read from it. * marks the point of attachment. Orn(4R-OH,5R-OH) = O=C([C@H](C[C@@H](O)[C@@H](O)N[*:3])N[*:1])[*:2]; X16 = O=C(c1ccc(OCCOCCC23C[C@H]4C[C@@H](C2)C[C@@H](C3)C4)cc1)*; hTyr(3S-OH,4S-OH) = N[C@H](C(=O)O)[C@H](O)[C@@H](O)c1ccc(O)cc1; X3 = CC(C)(C)OCCOc1ccc(C#Cc2ccc(-c3ccc(C(=O)*)cc3)cc2)cc1; X4 = CC(C)(C)OCCOc1ccc(-c2ccc(-c3ccc(C(=O)*)cc3)cc2)cc1; X17 = CCCCOCCOc1ccc(C#Cc2ccc(-c3ccc(C(=O)*)cc3)cc2)cc1; X1 = O=C(c1ccc(-c2ccc(-c3ccc(-c4ccccc4)cc3)cc2)cc1)*; X20 = CCCCCOc1ccc(C#Cc2ccc(-c3ccc(C(=O)*)cc3)cc2)cc1; X6 = CCCCOCCOc1ccc(-c2ccc(-c3ccc(C(=O)*)cc3)cc2)cc1; X7 = CCCCCCOc1ccc(-c2ccc(-c3ccc(C(=O)*)cc3)cc2)cc1; X2 = CCCOc1ccc(C#Cc2ccc(-c3ccc(C(=O)*)cc3)cc2)cc1; Pro(3S-OH,4S-Me) = C[C@H]1CN[C@H](C(=O)O)[C@H]1O; X14 = COc1ccc(C#Cc2ccc(-c3ccc(C(=O)*)cc3)cc2)cc1; X5 = O=C(c1ccc(C#Cc2ccc(C#Cc3ccccc3)cc2)cc1)*; X8 = O=C(c1ccc(-c2ccc(C#Cc3ccccc3)cc2)cc1)*; X21 = CCCCOc1ccc(-c2ccc(C(=O)*)cc2)cc1; X9 = CCCCCCCCCCOc1ccc2cc(C(=O)*)ccc2c1; Hyp = O=C(O)[C@@H]1C[C@@H](O)CN1

Legend:
Candida albicans [1] = assay: Antifungal activity against Candida albicans; type: functional
How it was run: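 Broth microdilution, C. albicans A26 (ATCC 62342) grown on Sabouraud dextrose agar at 35 °C; inoculum 1 × 10^5 conidia/mL in antibiotic 3 broth. Compounds dissolved at 1.0 mg/mL in methanol, 2-fold serial dilutions from 80 µg/mL, duplicate. Read after 48 h at 35 °C. MIC = lowest concentration completely inhibiting visible growth.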

Candida albicans [2] = assay: In vivo antifungal activity administered intraperitoneally against Candida albicans infections in mice.; type: functional; settings: ip
How it was run: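 Male ICR mice (18-20 g), X-irradiated with 400 r 24 h before iv tail-vein infection with 2 × 10^6 C. albicans A26 cells in saline. Compounds suspended in β-cyclodextrin, given parenterally at 0, 4, 24 and 48 h post-infection. 10 mice per dose, top dose 10 mg/kg with 2-fold dilutions down to 0.039 mg/kg. 7-day survival; ED50 by Reed-Muench.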

Candida albicans [3] = assay: In vivo antifungal activity administered orally against Candida albicans infections in mice.; type: functional; settings: po
How it was run: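 X-irradiated (400 r, 24 h prior) male ICR mice infected iv with 2 × 10^6 C. albicans A26 cells. Oral gavage in cremophor (5%)/linoleic acid (8%)/water vehicle, b.i.d. × 4 starting immediately post-infection. 10 mice per dose level. Study ends at day 7; ED50 = dose giving 50% survival, by Reed-Muench.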

[4] = molecular target: Beta-1,3-glucan synthase (Candida albicans) (UniProt O13428); assay: In vitro inhibition of glucan synthase obtained from Candida albicans at a concentration of 10 ug/mL.
Sequence of Beta-1,3-glucan synthase (Candida albicans) (O13428 as listed by the source): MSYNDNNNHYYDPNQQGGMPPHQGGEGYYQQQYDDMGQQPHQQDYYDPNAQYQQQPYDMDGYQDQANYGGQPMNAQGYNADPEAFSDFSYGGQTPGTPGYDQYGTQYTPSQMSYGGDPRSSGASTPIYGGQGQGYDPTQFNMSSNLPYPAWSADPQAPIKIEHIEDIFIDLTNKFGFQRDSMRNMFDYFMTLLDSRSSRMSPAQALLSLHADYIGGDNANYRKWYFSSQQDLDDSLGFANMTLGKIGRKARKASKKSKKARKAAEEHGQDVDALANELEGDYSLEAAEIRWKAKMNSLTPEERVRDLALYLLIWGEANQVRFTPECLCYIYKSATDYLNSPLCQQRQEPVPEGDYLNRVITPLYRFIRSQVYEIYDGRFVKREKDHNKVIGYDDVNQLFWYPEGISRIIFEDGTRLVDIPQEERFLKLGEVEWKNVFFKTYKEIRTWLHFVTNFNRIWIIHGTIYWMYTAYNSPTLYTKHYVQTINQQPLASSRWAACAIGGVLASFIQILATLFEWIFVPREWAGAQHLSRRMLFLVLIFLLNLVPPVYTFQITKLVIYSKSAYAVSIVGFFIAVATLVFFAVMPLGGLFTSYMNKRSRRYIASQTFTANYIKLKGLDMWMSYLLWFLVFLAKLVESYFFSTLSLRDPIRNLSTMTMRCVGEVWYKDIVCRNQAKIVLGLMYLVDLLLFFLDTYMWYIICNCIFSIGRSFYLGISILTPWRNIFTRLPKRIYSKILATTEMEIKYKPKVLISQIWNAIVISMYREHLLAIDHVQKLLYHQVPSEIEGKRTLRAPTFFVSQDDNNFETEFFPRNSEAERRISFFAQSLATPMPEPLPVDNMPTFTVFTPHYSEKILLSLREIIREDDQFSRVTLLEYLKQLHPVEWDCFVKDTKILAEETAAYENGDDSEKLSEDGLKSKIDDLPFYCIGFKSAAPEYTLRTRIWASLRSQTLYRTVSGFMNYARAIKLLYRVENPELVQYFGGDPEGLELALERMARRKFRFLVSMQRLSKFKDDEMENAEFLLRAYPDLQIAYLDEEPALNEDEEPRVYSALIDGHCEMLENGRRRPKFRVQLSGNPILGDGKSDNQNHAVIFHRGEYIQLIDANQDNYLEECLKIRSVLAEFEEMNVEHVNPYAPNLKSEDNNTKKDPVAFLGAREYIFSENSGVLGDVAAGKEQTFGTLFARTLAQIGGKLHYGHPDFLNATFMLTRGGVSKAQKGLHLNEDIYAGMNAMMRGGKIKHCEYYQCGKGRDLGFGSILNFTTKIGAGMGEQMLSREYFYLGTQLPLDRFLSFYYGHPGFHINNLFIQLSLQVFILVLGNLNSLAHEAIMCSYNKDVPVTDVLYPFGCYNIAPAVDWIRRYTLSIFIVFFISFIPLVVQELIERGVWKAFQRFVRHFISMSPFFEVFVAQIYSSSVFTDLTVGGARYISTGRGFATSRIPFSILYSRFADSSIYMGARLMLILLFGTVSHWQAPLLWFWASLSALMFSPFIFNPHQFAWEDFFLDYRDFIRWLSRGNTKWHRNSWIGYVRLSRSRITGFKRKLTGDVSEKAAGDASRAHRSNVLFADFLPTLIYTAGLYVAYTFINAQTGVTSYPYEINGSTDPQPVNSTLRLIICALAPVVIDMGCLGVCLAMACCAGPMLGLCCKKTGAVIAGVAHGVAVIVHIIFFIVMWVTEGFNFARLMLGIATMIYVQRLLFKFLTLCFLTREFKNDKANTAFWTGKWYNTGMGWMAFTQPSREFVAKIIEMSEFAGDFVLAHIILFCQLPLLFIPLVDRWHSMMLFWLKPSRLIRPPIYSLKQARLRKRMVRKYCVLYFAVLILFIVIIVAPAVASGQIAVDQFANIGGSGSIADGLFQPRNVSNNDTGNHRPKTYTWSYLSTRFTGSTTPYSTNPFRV
How it was run: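 Purified, solubilized β-(1,3)-D-glucan synthase prepared from C. albicans. Percent inhibition measured at 10 µg/mL compound, single determination.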

C[C@@H](O)[C@@H]1NC(=O)[C@H]([C@H](O)[C@@H](O)c2ccc(O)cc2)NC(=O)[C@@H]2C[C@@H](O)CN2C(=O)[C@H]([C@@H](C)O)NC(=O)[C@@H](NC(=O)c2ccc(-c3ccc(-c4ccc(-c5ccccc5)cc4)cc3)cc2)C[C@@H](O)[C@@H](O)NC(=O)[C@@H]2[C@@H](O)[C@@H](C)CN2C1=O (X1-[Orn(4R-OH,5R-OH)]T[Hyp][hTyr(3S-OH,4S-OH)]T[Pro(3S-OH,4S-Me)]; lactam 1-C)
MIC (Candida albicans [1]): < 0.01 µg/mL
ED50 (Candida albicans [2]): 0.4 mg/kg
ED50 (Candida albicans [3]): 39.7 mg/kg
inhibition [4]: 74.7%

CCCOc1ccc(C#Cc2ccc(-c3ccc(C(=O)N[C@H]4C[C@@H](O)[C@@H](O)NC(=O)[C@@H]5[C@@H](O)[C@@H](C)CN5C(=O)[C@H]([C@@H](C)O)NC(=O)[C@H]([C@H](O)[C@@H](O)c5ccc(O)cc5)NC(=O)[C@@H]5C[C@@H](O)CN5C(=O)[C@H]([C@@H](C)O)NC4=O)cc3)cc2)cc1 (X2-[Orn(4R-OH,5R-OH)]T[Hyp][hTyr(3S-OH,4S-OH)]T[Pro(3S-OH,4S-Me)]; lactam 1-C)
MIC (Candida albicans [1]): < 0.01 µg/mL
ED50 (Candida albicans [2]): 0.4 mg/kg
ED50 (Candida albicans [3]): 7 mg/kg
inhibition [4]: 83.5%

C[C@@H](O)[C@@H]1NC(=O)[C@H]([C@H](O)[C@@H](O)c2ccc(O)cc2)NC(=O)[C@@H]2C[C@@H](O)CN2C(=O)[C@H]([C@@H](C)O)NC(=O)[C@@H](NC(=O)c2ccc(-c3ccc(C#Cc4ccc(OCCOC(C)(C)C)cc4)cc3)cc2)C[C@@H](O)[C@@H](O)NC(=O)[C@@H]2[C@@H](O)[C@@H](C)CN2C1=O (X3-[Orn(4R-OH,5R-OH)]T[Hyp][hTyr(3S-OH,4S-OH)]T[Pro(3S-OH,4S-Me)]; lactam 1-C)
MIC (Candida albicans [1]): 0.02 µg/mL (≈ 0.0167 µM)
ED50 (Candida albicans [2]): 0.2 mg/kg
ED50 (Candida albicans [3]): 7.6 mg/kg
inhibition [4]: 82.4%

C[C@@H](O)[C@@H]1NC(=O)[C@H]([C@H](O)[C@@H](O)c2ccc(O)cc2)NC(=O)[C@@H]2C[C@@H](O)CN2C(=O)[C@H]([C@@H](C)O)NC(=O)[C@@H](NC(=O)c2ccc(-c3ccc(-c4ccc(OCCOC(C)(C)C)cc4)cc3)cc2)C[C@@H](O)[C@@H](O)NC(=O)[C@@H]2[C@@H](O)[C@@H](C)CN2C1=O (X4-[Orn(4R-OH,5R-OH)]T[Hyp][hTyr(3S-OH,4S-OH)]T[Pro(3S-OH,4S-Me)]; lactam 1-C)
MIC (Candida albicans [1]): 0.06 µg/mL (≈ 0.0513 µM)
ED50 (Candida albicans [2]): 0.4 mg/kg
ED50 (Candida albicans [3]): 21.3 mg/kg
inhibition [4]: 76.1%

C[C@@H](O)[C@@H]1NC(=O)[C@H]([C@H](O)[C@@H](O)c2ccc(O)cc2)NC(=O)[C@@H]2C[C@@H](O)CN2C(=O)[C@H]([C@@H](C)O)NC(=O)[C@@H](NC(=O)c2ccc(C#Cc3ccc(C#Cc4ccccc4)cc3)cc2)C[C@@H](O)[C@@H](O)NC(=O)[C@@H]2[C@@H](O)[C@@H](C)CN2C1=O (X5-[Orn(4R-OH,5R-OH)]T[Hyp][hTyr(3S-OH,4S-OH)]T[Pro(3S-OH,4S-Me)]; lactam 1-C)
MIC (Candida albicans [1]): 0.01 µg/mL (≈ 0.00907 µM)
ED50 (Candida albicans [2]): 4.5 mg/kg
ED50 (Candida albicans [3]): 16 mg/kg
inhibition [4]: 81.3%

CCCCOCCOc1ccc(-c2ccc(-c3ccc(C(=O)N[C@H]4C[C@@H](O)[C@@H](O)NC(=O)[C@@H]5[C@@H](O)[C@@H](C)CN5C(=O)[C@H]([C@@H](C)O)NC(=O)[C@H]([C@H](O)[C@@H](O)c5ccc(O)cc5)NC(=O)[C@@H]5C[C@@H](O)CN5C(=O)[C@H]([C@@H](C)O)NC4=O)cc3)cc2)cc1 (X6-[Orn(4R-OH,5R-OH)]T[Hyp][hTyr(3S-OH,4S-OH)]T[Pro(3S-OH,4S-Me)]; lactam 1-C)
MIC (Candida albicans [1]): 0.03 µg/mL (≈ 0.0256 µM)
ED50 (Candida albicans [2]): 0.3 mg/kg
ED50 (Candida albicans [3]): 13.6 mg/kg
inhibition [4]: 80.1%

CCCCCCOc1ccc(-c2ccc(-c3ccc(C(=O)N[C@H]4C[C@@H](O)[C@@H](O)NC(=O)[C@@H]5[C@@H](O)[C@@H](C)CN5C(=O)[C@H]([C@@H](C)O)NC(=O)[C@H]([C@H](O)[C@@H](O)c5ccc(O)cc5)NC(=O)[C@@H]5C[C@@H](O)CN5C(=O)[C@H]([C@@H](C)O)NC4=O)cc3)cc2)cc1 (X7-[Orn(4R-OH,5R-OH)]T[Hyp][hTyr(3S-OH,4S-OH)]T[Pro(3S-OH,4S-Me)]; lactam 1-C)
MIC (Candida albicans [1]): 0.03 µg/mL (≈ 0.026 µM)
ED50 (Candida albicans [2]): 0.8 mg/kg
ED50 (Candida albicans [3]): 6.8 mg/kg

C[C@@H](O)[C@@H]1NC(=O)[C@H]([C@H](O)[C@@H](O)c2ccc(O)cc2)NC(=O)[C@@H]2C[C@@H](O)CN2C(=O)[C@H]([C@@H](C)O)NC(=O)[C@@H](NC(=O)c2ccc(-c3ccc(C#Cc4ccccc4)cc3)cc2)C[C@@H](O)[C@@H](O)NC(=O)[C@@H]2[C@@H](O)[C@@H](C)CN2C1=O (X8-[Orn(4R-OH,5R-OH)]T[Hyp][hTyr(3S-OH,4S-OH)]T[Pro(3S-OH,4S-Me)]; lactam 1-C)
MIC (Candida albicans [1]): 0.039 µg/mL (≈ 0.0362 µM)
ED50 (Candida albicans [2]): 0.6 mg/kg
ED50 (Candida albicans [3]): 18.8 mg/kg
inhibition [4]: 75.8%

CCCCCCCCCCOc1ccc2cc(C(=O)N[C@H]3C[C@@H](O)[C@@H](O)NC(=O)[C@@H]4[C@@H](O)[C@@H](C)CN4C(=O)[C@H]([C@@H](C)O)NC(=O)[C@H]([C@H](O)[C@@H](O)c4ccc(O)cc4)NC(=O)[C@@H]4C[C@@H](O)CN4C(=O)[C@H]([C@@H](C)O)NC3=O)ccc2c1 (X9-[Orn(4R-OH,5R-OH)]T[Hyp][hTyr(3S-OH,4S-OH)]T[Pro(3S-OH,4S-Me)]; lactam 1-C)
MIC (Candida albicans [1]): 0.005 µg/mL (≈ 0.00451 µM)
ED50 (Candida albicans [2]): 1.6 mg/kg
ED50 (Candida albicans [3]): 46.1 mg/kg
inhibition [4]: 82.2%

COc1ccc(C#Cc2ccc(-c3ccc(C(=O)N[C@H]4C[C@@H](O)[C@@H](O)NC(=O)[C@@H]5[C@@H](O)[C@@H](C)CN5C(=O)[C@H]([C@@H](C)O)NC(=O)[C@H]([C@H](O)[C@@H](O)c5ccc(O)cc5)NC(=O)[C@@H]5C[C@@H](O)CN5C(=O)[C@H]([C@@H](C)O)NC4=O)cc3)cc2)cc1 (X14-[Orn(4R-OH,5R-OH)]T[Hyp][hTyr(3S-OH,4S-OH)]T[Pro(3S-OH,4S-Me)]; lactam 1-C)
MIC (Candida albicans [1]): 0.02 µg/mL (≈ 0.018 µM)
ED50 (Candida albicans [3]): 19 mg/kg
inhibition [4]: 81%

C[C@@H](O)[C@@H]1NC(=O)[C@H]([C@H](O)[C@@H](O)c2ccc(O)cc2)NC(=O)[C@@H]2C[C@@H](O)CN2C(=O)[C@H]([C@@H](C)O)NC(=O)[C@@H](NC(=O)c2ccc(OCCOCCC34C[C@H]5C[C@@H](C3)C[C@@H](C4)C5)cc2)C[C@@H](O)[C@@H](O)NC(=O)[C@@H]2[C@@H](O)[C@@H](C)CN2C1=O (X16-[Orn(4R-OH,5R-OH)]T[Hyp][hTyr(3S-OH,4S-OH)]T[Pro(3S-OH,4S-Me)]; lactam 1-C)
MIC (Candida albicans [1]): 0.039 µg/mL (≈ 0.0347 µM)
ED50 (Candida albicans [3]): > 50 mg/kg
inhibition [4]: 72.3%

CCCCOCCOc1ccc(C#Cc2ccc(-c3ccc(C(=O)N[C@H]4C[C@@H](O)[C@@H](O)NC(=O)[C@@H]5[C@@H](O)[C@@H](C)CN5C(=O)[C@H]([C@@H](C)O)NC(=O)[C@H]([C@H](O)[C@@H](O)c5ccc(O)cc5)NC(=O)[C@@H]5C[C@@H](O)CN5C(=O)[C@H]([C@@H](C)O)NC4=O)cc3)cc2)cc1 (X17-[Orn(4R-OH,5R-OH)]T[Hyp][hTyr(3S-OH,4S-OH)]T[Pro(3S-OH,4S-Me)]; lactam 1-C)
MIC (Candida albicans [1]): 0.02 µg/mL (≈ 0.0167 µM)
ED50 (Candida albicans [3]): 10.6 mg/kg
inhibition [4]: 81.9%

CCCCCOc1ccc(C#Cc2ccc(-c3ccc(C(=O)N[C@H]4C[C@@H](O)[C@@H](O)NC(=O)[C@@H]5[C@@H](O)[C@@H](C)CN5C(=O)[C@H]([C@@H](C)O)NC(=O)[C@H]([C@H](O)[C@@H](O)c5ccc(O)cc5)NC(=O)[C@@H]5C[C@@H](O)CN5C(=O)[C@H]([C@@H](C)O)NC4=O)cc3)cc2)cc1 (X20-[Orn(4R-OH,5R-OH)]T[Hyp][hTyr(3S-OH,4S-OH)]T[Pro(3S-OH,4S-Me)]; lactam 1-C)
MIC (Candida albicans [1]): < 0.01 µg/mL
ED50 (Candida albicans [3]): 8.8 mg/kg
inhibition [4]: 82.3%

CCCCOc1ccc(-c2ccc(C(=O)N[C@H]3C[C@@H](O)[C@@H](O)NC(=O)[C@@H]4[C@@H](O)[C@@H](C)CN4C(=O)[C@H]([C@@H](C)O)NC(=O)[C@H]([C@H](O)[C@@H](O)c4ccc(O)cc4)NC(=O)[C@@H]4C[C@@H](O)CN4C(=O)[C@H]([C@@H](C)O)NC3=O)cc2)cc1 (X21-[Orn(4R-OH,5R-OH)]T[Hyp][hTyr(3S-OH,4S-OH)]T[Pro(3S-OH,4S-Me)]; lactam 1-C)
MIC (Candida albicans [1]): 0.078 µg/mL (≈ 0.0743 µM)
ED50 (Candida albicans [2]): 0.8 mg/kg
inhibition [4]: 71.4%
